Compound activity (PubChem)
GRK2 aptamer HTS – blocks RNA aptamer binding to human GRK2 | P25098 | bead flow cytometry, FAM-aptamer displacement from GRK2 | inhibition of aptamer binding, % at 10 µM | hit rate 0.59% among 330,000 | AID 488847;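 active = inhibition of aptamer binding above 40%, roughly 3 SD of noise, on plates passing a quality check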;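 also: median bead fluorescence of bound FAM aptamer so fluorescent compounds give negative values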
JMJD2C inh – blocks human GASC-1 demethylase activity | hit rate 0.069% among 330,000 | Q9H3R0 | AID 2099 | inhibition, % at 2.35 µM | GST-JMJD2C(1-420) H3K9me3 demethylation, DELFIA europium;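 active = more than half of a compound's replicate wells show inhibition beyond 50%, single wells judged on their own value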;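 also: signal counts dimethyl H3K9 product captured on neutravidin plate; 0% = median of DMSO wells and 100% = 0.3 times that DMSO median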
procasp3 activ – activators of human procaspase-3; recombinant procaspase-3 D3A, Ac-DEVD-pNA absorbance 405 nm; activation, % at 8.5 µM; hit rate 0.11% among 330,000; AID 463141;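 active = activation above the mean of all tested compounds plus 3 SD, cut at about 21% in these data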;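 also: 0% = DMSO alone and 100% = DMSO wells spiked with extra 5 µM PC-3 D3A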
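Assay system – Procaspase-3 D3A mutant, all three cleavage aspartates alanine · Controls – DMSO-only low control, 5 µM PC-3 D3A high control · Schedule – 1 h compound preincubation, 2 h substrate hydrolysis at 25 °C · Signal – 405 nm absorbance of p-nitroaniline, reads at 0 and 120 min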
VLA-4 inh – inhibition in a human VLA-4 binding assay | VLA-4 expressing cells, ligand binding flow cytometry | inhibition, % (about 7 µM as worked out from the volumes in the protocol) | hit rate 0.2% among 330,000 | AID 2557; in the data active = inhibition above about 50%
procasp7 counter – counter-screen for procaspase-3 activators: activators of human procaspase-7; P55210; recombinant procaspase-7, Ac-DEVD-pNA absorbance 405 nm; D23A/D198A/D206A triple mutant, cannot self-cleave; scale: DMSO 0, 5 µM enzyme 100; activation, % at 8.5 µM; hit rate 0.093% among 330,000; AID 463210;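 active = percent activation above the screen-wide mean plus 3 SD, cut at about 25% in these data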
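System: Uncleavable procaspase-7 mutant enzyme; Amount: 2 µM procaspase-7 mutant as dispensed; Schedule: 1 h compound preincubation, 2 h substrate cleavage, 25 °C; Measured by: 405 nm absorbance of p-nitroaniline; Evaluation: percent activation from buffer-corrected 0–120 min absorbance change; Control set: low DMSO alone, high DMSO plus 5 µM PC-7.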
Lipid droplet – hepatic lipid droplet formation modulation | hit rate 0.4% among 240,000 | inhibition, % at 6.5 µM | AID 1656 | AML12 mouse hepatocytes, oleate lipid droplets, BODIPY imaging;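 active = lipid droplet intensity inhibited by at least 50%, with more than 500 cells counted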
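Assay system: AML12 mouse liver cells | Compound dosing: One dose, 6.5 µM compound | Read-out basis: Droplet intensity reduction, % inhibition | Measured by: Fluorescence imaging, 20x objective, two fields per well | Schedule: Overnight treatment with compound plus oleate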
VLA-4 allo CP – confirmation of allosteric modulators of human VLA-4 integrin | AID 2813 | shares compounds with VLA-4 inh | U937 cells, HUTS-21 LIBS mAb binding, flow cytometry; LDV ligand present at threefold Kd | inhibition, % at 6.7 µM | hit rate 2% among 1,300; in the data active = inhibition above about 40%;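 also: 0% = ligand without compound and 100% = no ligand background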
Numbers without * were called inactive; u = inconclusive; x = not tested or not shown; ! = not confirmed by another sample. Hits are enriched below; roughly 1.3% of the tested compounds scored in any of these assays.

SMILES	GRK2 aptamer HTS	JMJD2C inh	procasp3 activ	VLA-4 inh	procasp7 counter	Lipid droplet	VLA-4 allo CP
CCC(=NCCc1c(C)[nH]c2ccc(C)cc12)C1=C(O)CC(c2ccccc2)CC1=O (stereo unspecified)	0.0	0.4	10.4	46.2	6.6	u	21.7
COc1cc2c(cc1OC)C(c1cccc(OC)c1OC)CC(=O)N2 (stereo unspecified)	0.0	-4.8	4.6	11.7	4.3	x	x
CC(=O)c1ccc(NC(=O)c2c(C)nn(-c3ccccc3)c2Cl)cc1	3.0	-5.5	1.5	1.9	0.5	19.5	x
COCCn1nnnc1C(c1ccc(OC)cc1OC)N1CCN(c2ccccc2F)CC1 (stereo unspecified)	0.0	-1.9	8.6	99.2*	2.1	x	0.4
COC(=O)[C@@H]1[C@@H](C#N)C2(c3ccccc3-c3ccccc32)N(c2ccc(Cl)cc2)N1C#N	0.0	0.8	1.9	57.8*	-9.3	10.4	39.0
O=C(Nc1ccc(Cl)cc1)Nc1cccc(C(=O)O)c1	1.0	19.4	1.7	15.9	-7.0	8.6	x
O=C(O)c1ccc2c(c1)N(Cc1cccc(F)c1)C(=O)CS2	2.0	-6.2	9.6	50.4*	4.4	x	-0.6
COc1ccc(-c2ncncc2-c2csc(C)n2)c(O)c1OC	0.0	-4.4	-4.6	8.6	2.6	-3.9	x
C=CCn1c(C)cc(C2=NNC(=NC(C)(C)C)SC2)c1C	0.0	-13.2	0.9	46.5	3.6	-29.0	-8.5
Cc1ccc(NC(=O)CSc2nn(-c3ccccc3)c(=S)s2)cc1S(=O)(=O)N(C)C	2.0	-11.7	-0.1	46.5	3.4	-3.7	3.7
CCN(CC)C(=O)c1cc(-c2ccc3c(c2)OCO3)on1	0.0	41.4	-1.9	55.2*	8.1	-18.5	-5.5
O=C(CNc1ccccc1)N/N=C/c1c(O)ccc2ccccc12	0.0	7.5	-22.9	50.3*	-44.6	-1.0	-2.8
CC(C)[C@H](NC(=O)OCc1ccccc1)C(=O)NCc1ccccc1	3.0	0.3	6.5	42.5	2.2	0.1	-16.7
Cc1ccc(S(=O)(=O)CCC(=O)OCc2nnc(-c3ccccc3Br)o2)cc1	2.0	2.1	11.9	10.1	-1.2	x	x
Cn1c(NNC(=O)c2ccc(C(C)(C)C)cc2)cc(=O)n(C)c1=O	0.0	-47.2	2.2	4.0	5.2	13.2	x
COc1ccc(C(=O)C2CCCN(C(=O)c3ccc4nccnc4c3)C2)c(C)c1 (stereo unspecified)	1.0	2.5	3.5	-0.2	0.4	-13.9	x
CCOc1c(OC)cccc1C1CC(=O)Nc2cc(OC)c(OC)cc21 (stereo unspecified)	1.0	-11.7	12.5	-13.9	-2.3	-6.3	0.0
COc1cccc(-c2cc(=O)c3cc(NC(=O)c4ccc(Cl)cc4)ccc3[nH]2)c1	0.0	-10.7	7.2	50.1*	-13.1	x	-2.1
CC(=O)c1ccccc1NS(=O)(=O)c1ccccc1Cl	1.0	8.6	-6.4	-3.2	-0.3	-1.0	4.4
Cc1cc(C)cc(N(CC(=O)Nc2ccc(Br)cc2)S(=O)(=O)c2c(C)[nH]c(=O)[nH]c2=O)c1	2.0	8.5	0.9	2.2	6.0	1.7	12.3
COc1cc2c(cc1OC)C(c1ccc(OC)c(OC)c1OC)CC(=O)N2 (stereo unspecified)	5.0	0.3	x	0.3	x	-1.8	0.7
Cc1oc2c(CN3CCCC(C)C3)c(O)ccc2c(=O)c1-c1ccccc1 (stereo unspecified)	0.0	0.4	-1.7	6.9	8.9	-5.3	x
COC(=O)c1ccc(C2CC(=O)Nc3cc(OC)c(OC)c(OC)c32)cc1 (stereo unspecified)	0.0	-25.2	4.8	1.1	-4.6	2.2	-10.2
C=CCNC(=O)c1ccccc1NC(=O)COc1ccccc1	1.0	-4.0	17.6	54.5*	7.1	2.4	11.8
Cc1ccc(S(=O)(=O)NCCNc2ccc(Br)c(C)c2)cc1	1.0	0.9	-10.2	-9.0	8.3	x	x
SMILES	GRK2 aptamer HTS	JMJD2C inh	procasp3 activ	VLA-4 inh	procasp7 counter	Lipid droplet	VLA-4 allo CP
Clc1ccc2c(N/N=C/c3ccc(Br)cc3)ccnc2c1	2.0	-78.9	-14.3	50.8*	-13.1	12.1	12.3
CC(C)n1cnnc1SCC(=O)Nc1cccc(S(=O)(=O)N(C)c2ccccc2)c1	1.0	0.1	3.7	6.0	12.4	4.8	x
O=C(CNC(=O)c1ccc(-c2ccccc2)cc1)OCc1c(Cl)cccc1Cl	0.0	2.2	-5.7	52.5*	-2.0	0.4	6.2
CCCCSc1nc2c(c(C(F)(F)F)c1C#N)CCC2	0.0	-8.1	1.9	64.0*	5.9	x	2.7
CCN(C[C@H]1N[C@@](Cc2ccccc2)(C(=O)OC)[C@H]2C(=O)N(Cc3ccccc3)C(=O)[C@@H]12)C(=O)C1CCCCC1	12.0	x	12.9	8.8	-6.7	x	-4.2
Cn1nnnc1SCC(=O)N1CCN(S(=O)(=O)c2ccccc2)CC1	3.0	3.0	5.0	50.6*	7.0	5.0	5.3
COc1ccccc1CNC(=O)C(C)NS(=O)(=O)c1ccccc1 (stereo unspecified)	0.0	-4.7	-11.2	6.6	0.5	-0.8	-6.7
Cc1c(NC(=O)c2ccc(Cl)c(S(=O)(=O)N3CCOCC3)c2)c(=O)n(-c2ccccc2)n1C	0.0	-9.1	1.3	6.5	-10.4	x	2.0
O=C(Nc1cccc(Cl)c1)Nc1ccccc1C(=O)O	2.0	0.0	3.3	7.5	1.5	-19.2	-6.2
O=C(CCc1ccc(S(=O)(=O)N2CCOCC2)cc1)Nc1ccccc1F	2.0	-4.6	-3.4	56.2*	-4.3	x	2.0
COC(=O)c1ccsc1NC(=O)CN1C(=O)CCC1=O	4.0	-7.0	3.7	51.8*	5.3	12.9	-0.2
COc1c2occc2c(OC)c2c(=O)cc(C)oc12	0.0	-18.7	2.6	50.9*	8.1	-11.2	-4.9
COc1ccc(N(CC(=O)NCc2ccco2)S(=O)(=O)c2ccc(C)cc2)cc1OC	2.0	-5.0	-10.1	24.0	-3.3	x	x
CCOc1ccccc1/C=C(/C#N)C(N)=O	0.0	12.6	-6.0	0.9	-4.4	25.3	2.0
CCN(C[C@H]1N[C@@](Cc2ccccc2)(C(=O)OC)[C@H]2C(=O)N(Cc3ccccc3)C(=O)[C@@H]12)C(=O)COc1ccccc1	0.0	2.2	1.9	55.6*	0.9	x	2.9
CCOc1ccc(CCNC(=O)COC(=O)c2oc3ccccc3c2COC)cc1OCC	0.0	5.5	4.8	4.6	7.0	x	x
C=CCNC(=O)c1ccccc1NC(=O)COc1ccc(OC)cc1	36.0	5.3	1.9	7.0	7.7	13.2	1.8
CCC(C)(C)n1nnnc1C(c1ccc2ncccc2c1)N1CCN(c2ccc(O)cc2)CC1 (stereo unspecified)	0.0	-5.6	-22.2	1.3	-27.1	-0.6	x
Cc1c(NC(=O)C2CC=CCC2C(=O)O)c(=O)n(-c2ccccc2)n1C (stereo unspecified)	17.0	-0.9	6.4	3.8	-1.4	8.4	-11.4
